{
  "source": "ChEMBL document CHEMBL3585269",
  "about": "“Simple structural modifications confer cytotoxicity to allobetulin” (Bioorg Med Chem, 2015)",
  "data": [
    {"system": "not listed separately", "assay": "Cytotoxicity against mouse NIH/3T3 cells by SRB assay", "assay_type": "cell-based", "conditions": "NIH3T3", "units": {"EC50": "µM"}, "values": [
      {"smiles": "CC1(C)CC[C@]23CC[C@]4(C)[C@H](CC[C@@H]5[C@@]6(C)CC[C@@H](N)C(C)(C)[C@@H]6CC[C@]54C)[C@H]2[C@H]1OC3", "EC50": 15.9},
      {"smiles": "CC1(C)CC[C@]23CC[C@]4(C)[C@H](CC[C@@H]5[C@@]6(C)CC[C@H](N)C(C)(C)[C@@H]6CC[C@]54C)[C@H]2[C@H]1OC3", "EC50": 7.3},
      {"smiles": "CCOC(=O)C[C@]1(C)[C@H]2CC[C@@H]3[C@H]4[C@H]5OC[C@@]4(CCC5(C)C)CC[C@@]3(C)[C@]2(C)CC[C@H]1C(C)(C)C(=O)OCC", "EC50": 25}
    ]},
    {"system": "not listed separately", "assay": "(§1) Cytotoxicity against human 518A2 cells by SRB assay", "assay_type": "functional, cell-based", "conditions": "518a2", "procedure,_shortened": "(§2)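 Photometric sulforhodamine B (SRB) read-out after 96 h of compound treatment. EC50 values are averaged from three independent experiments, each run in triplicate, and reported with a 95% confidence interval. The assay has an upper cut-off.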", "values": [
      {"smiles": "CC1(C)CC[C@]23CC[C@]4(C)[C@H](CC[C@@H]5[C@@]6(C)CC/C(=N\\O)C(C)(C)[C@@H]6CC[C@]54C)[C@H]2[C@H]1OC3", "EC50": "ND(Insoluble)"},
      {"smiles": "C=C(C)[C@@H]1CC[C@]2(C)[C@H](CC[C@@H]3[C@H]4[C@H]5OC[C@@]4(CCC5(C)C)CC[C@]32C)[C@@]1(C)CCC(=O)O", "EC50": "ND(Insoluble)"},
      {"smiles": "C=C(C)[C@@H]1CC[C@]2(C)[C@H](CC[C@@H]3[C@H]4[C@H]5OC[C@@]4(CCC5(C)C)CC[C@]32C)[C@@]1(C)CCC(=O)OCc1ccccc1", "EC50": "ND(Insoluble)"}
    ]},
    {"system": "not listed separately", "assay": "as §1", "assay_type": "functional, cell-based", "conditions": "Homo sapiens, 518A2; read-out: EC50", "procedure,_shortened": "as §2", "units": {"EC50": "µM"}, "values": [
      {"smiles": "CC1(C)CC[C@]23CC[C@]4(C)[C@H](CC[C@@H]5[C@@]6(C)CC[C@@H](N)C(C)(C)[C@@H]6CC[C@]54C)[C@H]2[C@H]1OC3", "EC50": 10.2},
      {"smiles": "CC1(C)CC[C@]23CC[C@]4(C)[C@H](CC[C@@H]5[C@@]6(C)CC[C@H](N)C(C)(C)[C@@H]6CC[C@]54C)[C@H]2[C@H]1OC3", "EC50": 5.4},
      {"smiles": "CCOC(=O)C[C@]1(C)[C@H]2CC[C@@H]3[C@H]4[C@H]5OC[C@@]4(CCC5(C)C)CC[C@@]3(C)[C@]2(C)CC[C@H]1C(C)(C)C(=O)OCC", "EC50": 26.1}
    ]},
    {"system": "HT-29", "assay": "(§3) Cytotoxicity against human HT-29 cells by SRB assay", "assay_type": "functional, cell-based", "conditions": "Homo sapiens, HT-29; read-out: EC50", "procedure,_shortened": "as §2", "units": {"EC50": "µM"}, "values": [
      {"smiles": "CC1(C)CC[C@]23CC[C@]4(C)[C@H](CC[C@@H]5[C@@]6(C)CC[C@@H](N)C(C)(C)[C@@H]6CC[C@]54C)[C@H]2[C@H]1OC3", "EC50": 6.8},
      {"smiles": "CC1(C)CC[C@]23CC[C@]4(C)[C@H](CC[C@@H]5[C@@]6(C)CC[C@H](N)C(C)(C)[C@@H]6CC[C@]54C)[C@H]2[C@H]1OC3", "EC50": 6.2},
      {"smiles": "CCOC(=O)C[C@]1(C)[C@H]2CC[C@@H]3[C@H]4[C@H]5OC[C@@]4(CCC5(C)C)CC[C@@]3(C)[C@]2(C)CC[C@H]1C(C)(C)C(=O)OCC", "EC50": 17.6}
    ]},
    {"system": "HT-29", "assay": "as §3", "assay_type": "functional, cell-based", "conditions": "ht-29", "procedure,_shortened": "as §2", "values": [
      {"smiles": "CC1(C)CC[C@]23CC[C@]4(C)[C@H](CC[C@@H]5[C@@]6(C)CC/C(=N\\O)C(C)(C)[C@@H]6CC[C@]54C)[C@H]2[C@H]1OC3", "EC50": "ND(Insoluble)"},
      {"smiles": "C=C(C)[C@@H]1CC[C@]2(C)[C@H](CC[C@@H]3[C@H]4[C@H]5OC[C@@]4(CCC5(C)C)CC[C@]32C)[C@@]1(C)CCC(=O)O", "EC50": "ND(Insoluble)"},
      {"smiles": "C=C(C)[C@@H]1CC[C@]2(C)[C@H](CC[C@@H]3[C@H]4[C@H]5OC[C@@]4(CCC5(C)C)CC[C@]32C)[C@@]1(C)CCC(=O)OCc1ccccc1", "EC50": "ND(Insoluble)"}
    ]},
    {"system": "MCF7", "assay": "(§4) Cytotoxicity against human MCF7 cells by SRB assay", "assay_type": "functional, cell-based", "conditions": "Homo sapiens, MCF7; read-out: EC50", "procedure,_shortened": "as §2", "units": {"EC50": "µM"}, "values": [
      {"smiles": "CC1(C)CC[C@]23CC[C@]4(C)[C@H](CC[C@@H]5[C@@]6(C)CC[C@@H](N)C(C)(C)[C@@H]6CC[C@]54C)[C@H]2[C@H]1OC3", "EC50": 15.2},
      {"smiles": "CC1(C)CC[C@]23CC[C@]4(C)[C@H](CC[C@@H]5[C@@]6(C)CC[C@H](N)C(C)(C)[C@@H]6CC[C@]54C)[C@H]2[C@H]1OC3", "EC50": 10.4},
      {"smiles": "CCOC(=O)C[C@]1(C)[C@H]2CC[C@@H]3[C@H]4[C@H]5OC[C@@]4(CCC5(C)C)CC[C@@]3(C)[C@]2(C)CC[C@H]1C(C)(C)C(=O)OCC", "EC50": 26.1}
    ]},
    {"system": "MCF7", "assay": "as §4", "assay_type": "functional, cell-based", "conditions": "mcf7", "procedure,_shortened": "as §2", "values": [
      {"smiles": "CC1(C)CC[C@]23CC[C@]4(C)[C@H](CC[C@@H]5[C@@]6(C)CC/C(=N\\O)C(C)(C)[C@@H]6CC[C@]54C)[C@H]2[C@H]1OC3", "EC50": "ND(Insoluble)"},
      {"smiles": "C=C(C)[C@@H]1CC[C@]2(C)[C@H](CC[C@@H]3[C@H]4[C@H]5OC[C@@]4(CCC5(C)C)CC[C@]32C)[C@@]1(C)CCC(=O)O", "EC50": "ND(Insoluble)"},
      {"smiles": "C=C(C)[C@@H]1CC[C@]2(C)[C@H](CC[C@@H]3[C@H]4[C@H]5OC[C@@]4(CCC5(C)C)CC[C@]32C)[C@@]1(C)CCC(=O)OCc1ccccc1", "EC50": "ND(Insoluble)"}
    ]},
    {"system": "A549", "assay": "(§5) Cytotoxicity against human A549 cells by SRB assay", "assay_type": "functional, cell-based", "conditions": "Homo sapiens, A549; read-out: EC50", "procedure,_shortened": "as §2", "units": {"EC50": "µM"}, "values": [
      {"smiles": "CC1(C)CC[C@]23CC[C@]4(C)[C@H](CC[C@@H]5[C@@]6(C)CC[C@@H](N)C(C)(C)[C@@H]6CC[C@]54C)[C@H]2[C@H]1OC3", "EC50": 12.6},
      {"smiles": "CC1(C)CC[C@]23CC[C@]4(C)[C@H](CC[C@@H]5[C@@]6(C)CC[C@H](N)C(C)(C)[C@@H]6CC[C@]54C)[C@H]2[C@H]1OC3", "EC50": 7.3},
      {"smiles": "CCOC(=O)C[C@]1(C)[C@H]2CC[C@@H]3[C@H]4[C@H]5OC[C@@]4(CCC5(C)C)CC[C@@]3(C)[C@]2(C)CC[C@H]1C(C)(C)C(=O)OCC", "EC50": 5.9}
    ]},
    {"system": "A549", "assay": "as §5", "assay_type": "functional, cell-based", "conditions": "a549", "procedure,_shortened": "as §2", "values": [
      {"smiles": "CC1(C)CC[C@]23CC[C@]4(C)[C@H](CC[C@@H]5[C@@]6(C)CC/C(=N\\O)C(C)(C)[C@@H]6CC[C@]54C)[C@H]2[C@H]1OC3", "EC50": "ND(Insoluble)"},
      {"smiles": "C=C(C)[C@@H]1CC[C@]2(C)[C@H](CC[C@@H]3[C@H]4[C@H]5OC[C@@]4(CCC5(C)C)CC[C@]32C)[C@@]1(C)CCC(=O)O", "EC50": "ND(Insoluble)"},
      {"smiles": "C=C(C)[C@@H]1CC[C@]2(C)[C@H](CC[C@@H]3[C@H]4[C@H]5OC[C@@]4(CCC5(C)C)CC[C@]32C)[C@@]1(C)CCC(=O)OCc1ccccc1", "EC50": "ND(Insoluble)"}
    ]},
    {"system": "8505C", "assay": "(§6) Cytotoxicity against human 8505C cells by SRB assay", "assay_type": "functional, cell-based", "conditions": "8505c", "procedure,_shortened": "as §2", "values": [
      {"smiles": "CC1(C)CC[C@]23CC[C@]4(C)[C@H](CC[C@@H]5[C@@]6(C)CC/C(=N\\O)C(C)(C)[C@@H]6CC[C@]54C)[C@H]2[C@H]1OC3", "EC50": "ND(Insoluble)"},
      {"smiles": "C=C(C)[C@@H]1CC[C@]2(C)[C@H](CC[C@@H]3[C@H]4[C@H]5OC[C@@]4(CCC5(C)C)CC[C@]32C)[C@@]1(C)CCC(=O)O", "EC50": "ND(Insoluble)"},
      {"smiles": "C=C(C)[C@@H]1CC[C@]2(C)[C@H](CC[C@@H]3[C@H]4[C@H]5OC[C@@]4(CCC5(C)C)CC[C@]32C)[C@@]1(C)CCC(=O)OCc1ccccc1", "EC50": "ND(Insoluble)"}
    ]},
    {"system": "8505C", "assay": "as §6", "assay_type": "functional, cell-based", "conditions": "Homo sapiens, 8505C; read-out: EC50", "procedure,_shortened": "as §2", "units": {"EC50": "µM"}, "values": [
      {"smiles": "CC1(C)CC[C@]23CC[C@]4(C)[C@H](CC[C@@H]5[C@@]6(C)CC[C@@H](N)C(C)(C)[C@@H]6CC[C@]54C)[C@H]2[C@H]1OC3", "EC50": 15.5},
      {"smiles": "CC1(C)CC[C@]23CC[C@]4(C)[C@H](CC[C@@H]5[C@@]6(C)CC[C@H](N)C(C)(C)[C@@H]6CC[C@]54C)[C@H]2[C@H]1OC3", "EC50": 7.8},
      {"smiles": "CCOC(=O)C[C@]1(C)[C@H]2CC[C@@H]3[C@H]4[C@H]5OC[C@@]4(CCC5(C)C)CC[C@@]3(C)[C@]2(C)CC[C@H]1C(C)(C)C(=O)OCC", "EC50": 24.6}
    ]},
    {"system": "A2780", "assay": "(§7) Cytotoxicity against human A2780 cells by SRB assay", "assay_type": "functional, cell-based", "conditions": "Homo sapiens, A2780; read-out: EC50", "procedure,_shortened": "as §2", "units": {"EC50": "µM"}, "values": [
      {"smiles": "CC1(C)CC[C@]23CC[C@]4(C)[C@H](CC[C@@H]5[C@@]6(C)CC[C@@H](N)C(C)(C)[C@@H]6CC[C@]54C)[C@H]2[C@H]1OC3", "EC50": 12.9},
      {"smiles": "CC1(C)CC[C@]23CC[C@]4(C)[C@H](CC[C@@H]5[C@@]6(C)CC[C@H](N)C(C)(C)[C@@H]6CC[C@]54C)[C@H]2[C@H]1OC3", "EC50": 6.6},
      {"smiles": "CCOC(=O)C[C@]1(C)[C@H]2CC[C@@H]3[C@H]4[C@H]5OC[C@@]4(CCC5(C)C)CC[C@@]3(C)[C@]2(C)CC[C@H]1C(C)(C)C(=O)OCC", "EC50": 18.9}
    ]},
    {"system": "A2780", "assay": "as §7", "assay_type": "functional, cell-based", "conditions": "a2780", "procedure,_shortened": "as §2", "values": [
      {"smiles": "CC1(C)CC[C@]23CC[C@]4(C)[C@H](CC[C@@H]5[C@@]6(C)CC/C(=N\\O)C(C)(C)[C@@H]6CC[C@]54C)[C@H]2[C@H]1OC3", "EC50": "ND(Insoluble)"},
      {"smiles": "C=C(C)[C@@H]1CC[C@]2(C)[C@H](CC[C@@H]3[C@H]4[C@H]5OC[C@@]4(CCC5(C)C)CC[C@]32C)[C@@]1(C)CCC(=O)O", "EC50": "ND(Insoluble)"},
      {"smiles": "C=C(C)[C@@H]1CC[C@]2(C)[C@H](CC[C@@H]3[C@H]4[C@H]5OC[C@@]4(CCC5(C)C)CC[C@]32C)[C@@]1(C)CCC(=O)OCc1ccccc1", "EC50": "ND(Insoluble)"}
    ]}
  ]
}
